Experiments:
HUVEC = assay: Antiangiogenic activity against VEGF-stimulated HUVEC cells after 72 hrs by BrdU method; assay type: functional, cell-based; conditions: Homo sapiens
How it was run: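 HUVEC grown overnight at 37 °C, 5% CO2 in 5% FBS medium on type 1 collagen-coated plates. Medium replaced by serum-free medium with graded inhibitor concentrations, then VEGF (10 ng/ml) added 30 min later. Cells incubated a further 72 h, with BrdU present for the last 18–24 h. IC50 taken as K from the fit y = Vmax(1 − x/(K+x)).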

[1] = target: Vascular endothelial growth factor receptor 2 (Homo sapiens, UniProt P35968); assay: Inhibition of VEGFR-2 after 1 hr by fluorescence polarization assay
Sequence of Vascular endothelial growth factor receptor 2 (P35968 whole entry): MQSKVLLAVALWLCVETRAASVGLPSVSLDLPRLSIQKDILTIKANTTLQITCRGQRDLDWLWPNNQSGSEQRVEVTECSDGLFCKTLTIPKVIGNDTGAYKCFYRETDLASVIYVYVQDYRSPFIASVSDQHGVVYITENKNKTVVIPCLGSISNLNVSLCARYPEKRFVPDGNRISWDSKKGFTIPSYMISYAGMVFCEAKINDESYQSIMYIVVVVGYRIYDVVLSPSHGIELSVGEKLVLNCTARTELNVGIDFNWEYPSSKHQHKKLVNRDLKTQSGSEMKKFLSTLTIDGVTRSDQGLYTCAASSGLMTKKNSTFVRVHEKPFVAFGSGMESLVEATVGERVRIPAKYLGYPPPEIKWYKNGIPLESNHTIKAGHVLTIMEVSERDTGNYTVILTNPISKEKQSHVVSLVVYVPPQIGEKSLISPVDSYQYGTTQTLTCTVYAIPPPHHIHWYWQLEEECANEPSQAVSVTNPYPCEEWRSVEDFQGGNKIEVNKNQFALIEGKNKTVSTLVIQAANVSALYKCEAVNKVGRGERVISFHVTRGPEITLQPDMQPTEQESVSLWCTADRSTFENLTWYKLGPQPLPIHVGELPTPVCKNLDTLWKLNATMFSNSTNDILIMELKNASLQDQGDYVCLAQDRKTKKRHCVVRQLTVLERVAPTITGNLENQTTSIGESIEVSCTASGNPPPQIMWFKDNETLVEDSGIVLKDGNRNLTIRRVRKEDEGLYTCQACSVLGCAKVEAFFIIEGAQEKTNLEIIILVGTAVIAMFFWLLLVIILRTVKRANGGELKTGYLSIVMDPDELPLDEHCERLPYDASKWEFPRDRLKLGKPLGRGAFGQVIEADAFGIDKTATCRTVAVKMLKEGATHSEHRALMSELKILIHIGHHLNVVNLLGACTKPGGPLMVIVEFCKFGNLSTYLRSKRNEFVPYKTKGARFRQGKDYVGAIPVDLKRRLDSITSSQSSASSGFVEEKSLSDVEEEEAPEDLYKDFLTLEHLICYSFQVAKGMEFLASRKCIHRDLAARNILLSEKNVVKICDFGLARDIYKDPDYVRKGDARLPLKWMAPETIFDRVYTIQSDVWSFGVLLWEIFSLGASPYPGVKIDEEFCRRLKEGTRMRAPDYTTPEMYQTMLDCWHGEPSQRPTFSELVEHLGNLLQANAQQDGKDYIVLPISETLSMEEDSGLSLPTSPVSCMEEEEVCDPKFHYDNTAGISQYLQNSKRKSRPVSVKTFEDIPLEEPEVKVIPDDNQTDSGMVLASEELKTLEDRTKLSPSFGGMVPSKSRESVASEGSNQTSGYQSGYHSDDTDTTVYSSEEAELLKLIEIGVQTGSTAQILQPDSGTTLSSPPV
How it was run: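 VEGFR kinase protein in a fluorescence polarization tyrosine kinase kit. Buffer was 20 mM HEPES pH 7.4, 5 mM MgCl2, 2 mM MnCl2, Na3VO4, ATP, 200 ng/mL enzyme and 1 ng/mL poly(Glu,Tyr) 4:1. After 1 h the reaction was stopped with 6 mM EDTA. Anti-phosphotyrosine antibody and PTK green tracer were added, and FP was read after 30 min at room temperature.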

SMILES | IC50 [1] [nM] | IC50 (HUVEC) [nM]
Cc1cccc2cc(/C=C/C(=O)c3cc(Cl)sc3Cl)c(Cl)nc12 | 358 | 295
Cc1csc(C(=O)/C=C/c2cc3cccc(C)c3nc2Cl)c1 | 233 | 153
Cc1ccc2cc(/C=C/C(=O)c3sccc3Br)c(Cl)nc2c1 | 112 | 61.9
Cc1ccc2cc(/C=C/C(=O)c3ccc(C)s3)c(Cl)nc2c1 | 130 | 102
Cc1csc(C(=O)/C=C/c2cc3cc(C)ccc3nc2Cl)c1 | 169 | 106
Cc1cccc2cc(/C=C/C(=O)c3sccc3Cl)c(Cl)nc12 | 130 | 91.5
Cc1ccsc1C(=O)/C=C/c1cc2cccc(C)c2nc1Cl | 267 | 189
Cc1ccc2nc(Cl)c(/C=C/C(=O)c3sccc3Cl)cc2c1 | 87.1 | 37.5
Cc1ccc2cc(/C=C/C(=O)c3sccc3Cl)c(Cl)nc2c1 | 82.7 | 34
Cc1ccc2nc(Cl)c(/C=C/C(=O)c3ccc(C)s3)cc2c1 | 176 | 128
Cc1cccc2cc(/C=C/C(=O)c3ccc(Cl)s3)c(Cl)nc12 | 189 | 116
Cc1ccc(C(=O)/C=C/c2cc3cccc(C)c3nc2Cl)s1 | 262 | 145
Cc1ccc2nc(Cl)c(/C=C/C(=O)c3sccc3C)cc2c1 | 185 | 127
Cc1ccc2nc(Cl)c(/C=C/C(=O)c3ccc(Br)s3)cc2c1 | 113 | 88.4
Cc1cccc2cc(/C=C/C(=O)c3ccsc3)c(Cl)nc12 | 389 | 291
Cc1ccc2nc(Cl)c(/C=C/C(=O)c3cc(C)sc3C)cc2c1 | 453 | 229

The next lines start with results.

IC50 [1] [nM] | SMILES | IC50 (HUVEC) [nM]
561 | Cc1ccc2cc(/C=C/C(=O)c3cc(C)sc3C)c(Cl)nc2c1 | 294
482 | Cc1cccc2cc(/C=C/C(=O)c3ccc(I)s3)c(Cl)nc12 | 284
73.4 | Cc1ccc2cc(/C=C/C(=O)c3cc(Cl)sc3Cl)c(Cl)nc2c1 | 21.8
287 | Cc1ccc2nc(Cl)c(/C=C/C(=O)c3ccsc3)cc2c1 | 107
104 | Cc1ccc2cc(/C=C/C(=O)c3ccc(Br)s3)c(Cl)nc2c1 | 83.6
154 | Cc1ccc2nc(Cl)c(/C=C/C(=O)c3ccc(I)s3)cc2c1 | 129
157 | Cc1ccc2cc(/C=C/C(=O)c3sccc3C)c(Cl)nc2c1 | 124
> 1000 | Cc1cc(C(=O)/C=C/c2cc3cccc(C)c3nc2Cl)c(C)s1 | 
313 | Cc1cccc2cc(/C=C/C(=O)c3sccc3Br)c(Cl)nc12 | 187
139 | Cc1csc(C(=O)/C=C/c2cc3ccc(C)cc3nc2Cl)c1 | 98.9
208 | Cc1ccc2cc(/C=C/C(=O)c3ccsc3)c(Cl)nc2c1 | 107
367 | Cc1cccc2cc(/C=C/C(=O)c3ccc(Br)s3)c(Cl)nc12 | 243
92.2 | Cc1ccc2cc(/C=C/C(=O)c3ccc(Cl)s3)c(Cl)nc2c1 | 49.5
81.4 | Cc1ccc2nc(Cl)c(/C=C/C(=O)c3cc(Cl)sc3Cl)cc2c1 | 26.2
107 | Cc1ccc2nc(Cl)c(/C=C/C(=O)c3ccc(Cl)s3)cc2c1 | 59.4
148 | Cc1ccc2cc(/C=C/C(=O)c3ccc(I)s3)c(Cl)nc2c1 | 135
129 | Cc1ccc2nc(Cl)c(/C=C/C(=O)c3sccc3Br)cc2c1 | 61.9

— ChEMBL document CHEMBL1938258, “Discovery and molecular docking of quinolyl-thienyl chalcones as anti-angiogenic agents targeting VEGFR-2 tyrosine kinase” (Bioorg Med Chem Lett, 2012)
